# A1 apoptosis 2 = A1 inhibition read as caspase activation | 24,000 tested, under 10 active | AID 2465 | MEF A1-2A-BIM cells, caspase-Glo luminescence, 3 h; percent of clofoctol response, DMSO zero | caspase activation, % (no concentration beside the values); in the data active = caspase activation above about 5.9%
#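 Material: A1-2A-BIM-expressing MEF cells. Buffer or medium: RPMI-1640 plus 10% FBS. Incubation: cells settled overnight, compound exposure 3 h at 37 °C, 5% CO2. Signal: Caspase-Glo 3/7 luminescence, 1 h at room temperature.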
# T cruzi intra = intracellular Trypanosoma cruzi inhibition. intracellular Trypanosoma cruzi in host cells, plate reader. activity score (inhibition), % at 5.01 µM. actives 4.9% (n = 22,000). AID 651903; in the data active = activity score above about 55%;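 also: parasites and compound incubated about four days before reading; 0% = median of neutral control wells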
# INS-1E rescue = INS-1E beta cell protection from cytokine death | INS-1E cytokine-induced death, ATP luminescence, 48 h; normalised: neutral wells 0, positive control 100 | protection from cytokine-induced ATP loss, % at 10 µM | actives 0.1% (n = 20,000);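 active = mean replicate protection from cytokine-induced ATP loss at least 50% and at least 75% of replicates each reaching 50%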
#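 Assay system – rat INS-1E insulinoma cell line · Quantity – 8000 cells per well · Buffer or medium – RPMI without phenol red, 5% FBS · Schedule – 48 h co-treatment, 10 min post-lysis read · Technique – luminescent ATP assay (CellTiter-Glo)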
# * = called active by the depositor; / = no result shown. Shown is part of a subset that was picked to be rich in hits.
SMILES,A1 apoptosis 2,T cruzi intra,INS-1E rescue
C[C@H]1CN([C@@H](C)CO)C(=O)Cc2cc(NC(=O)Cc3ccccc3)ccc2O[C@H]1CN(C)Cc1ccc(C(F)(F)F)cc1,-1,69*,13
C/C=C(C)\C=N\NC(=O)CCCCCCC(=O)Nc1ccccc1O,0,1,12
COC(=O)CCCCCCC(=O)N/N=C/c1sccc1C,1,-9,3
C[C@H](CO)N1C[C@H](C)[C@H](CN(C)Cc2ccc(-c3ccccc3)cc2)Oc2ccc(NC(=O)Cc3ccccc3)cc2CC1=O,/,47,-18
C[C@@H]1CCCCO[C@@H](CN(C)C(=O)Nc2ccc(C(F)(F)F)cc2)[C@@H](C)CN([C@H](C)CO)C(=O)c2cc(NC(=O)Cc3ccccc3)ccc2O1,/,59*,-5
O=S(=O)(N[C@@H]1CCCN(Cc2ccc(OCCO)cc2)C1)c1cccc(F)c1,0,/,/
C[C@@H]1CN([C@H](C)CO)C(=O)Cc2cc(NC(=O)Nc3ccc(C(F)(F)F)cc3)ccc2O[C@H]1CN(C)C(=O)Nc1ccc(C(F)(F)F)cc1,0,-15,-30
COc1ccc([Si](C)(C)[C@H]2[C@H](CCO)O[C@@]3(C(=O)N(Cc4ccccc4)c4ccc(NC(=O)[C@H](C)O)cc43)[C@@H]2C)cc1,0,/,/
C[C@@H]1CN([C@@H](C)CO)C(=O)c2cc(NC(=O)Nc3ccc(C(F)(F)F)cc3)ccc2O[C@H]1CN(C)C(=O)Nc1ccc(C(F)(F)F)cc1,-1,74*,-106
[N-]=[N+]=NC[C@H](Cc1ccccc1)NC(=O)c1ccccc1,-1,/,/
C[C@@H]1CCCCO[C@@H](CN(C)C(=O)Nc2ccc(C(F)(F)F)cc2)[C@@H](C)CN([C@H](C)CO)C(=O)c2cc(NC(=O)Nc3ccc4c(c3)OCO4)ccc2O1,1,67*,4
O=C(CCCCCCC(=O)Nc1ccccc1O)N/N=C/c1ccccc1OCCO,0,-4,-3
[O-]/[N+](=N\OCCBr)N1CCCC1,-1,/,/
C[C@H](CO)N1C[C@H](C)[C@@H](CN(C)Cc2ccc(Cl)c(Cl)c2)Oc2ccc(NS(=O)(=O)c3ccc(Cl)cc3)cc2C1=O,/,64*,-6
O=C(NCc1nc2ccccc2[nH]1)C1=C[C@@H](c2coc3ccccc3c2=O)C[C@@H](OCc2ccc(CO)cc2)O1,-1,/,/
C[C@H](CO)N1C[C@H](C)[C@@H](CN(C)Cc2ccncc2)Oc2ccc(NS(=O)(=O)c3cccs3)cc2C1=O,0,3,0
Cc1noc(C)c1NC(=O)Nc1cccc2c1O[C@@H](CN(C)S(C)(=O)=O)[C@H](C)CN([C@H](C)CO)C2=O,/,-34,4
Cc1noc(C)c1S(=O)(=O)N(C)C[C@H]1Oc2ccc(NC(=O)Nc3ccc(C(F)(F)F)cc3)cc2CC(=O)N([C@H](C)CO)C[C@@H]1C,1,/,/
CC(C)(C)OC(=O)NC/C=N/NC(=O)CCCCCC(=O)O,0,-19,-8
CCn1c2ccccc2c2cc(/C=N/NC(=O)CCCCCC(=O)Nc3ccccc3O)ccc21,0,/,/
Cc1noc(C)c1S(=O)(=O)Nc1ccc2c(c1)CC(=O)N([C@@H](C)CO)C[C@@H](C)[C@H](CN(C)Cc1ccc(Cl)c(Cl)c1)O2,-1,/,/
O=C(N/N=C/C1CCCCC1)c1ccccc1O,/,-43,-20
CN(C)CCCNC(=O)[C@@]1(c2ccc([N+](=O)[O-])cc2)CC(=O)N(CC23CC4CC(CC(C4)C2)C3)[C@@H]1c1ccc(CO)cc1,0,/,/
O=C(N/N=C/c1ccc(Br)s1)c1ccccc1O,-9,-15,-118
O=C(CCCCCCC(=O)Nc1ccccc1O)N/N=C/c1cc(O)ccc1[N+](=O)[O-],0,-5,-12
SMILES,A1 apoptosis 2,T cruzi intra,INS-1E rescue
COC(=O)CCCCCCC(=O)N/N=C/c1ccccc1[N+](=O)[O-],-2,-18,9
C[C@H]1CN([C@@H](C)CO)C(=O)c2cccc(NC(=O)c3ccncc3)c2O[C@H]1CN(C)C(=O)Nc1ccccc1,0,79*,4
COc1ccc(S(=O)(=O)Nc2ccc3c(c2)C(=O)N([C@@H](C)CO)C[C@@H](C)[C@@H](CN(C)Cc2ccc(Cl)c(Cl)c2)O3)cc1,1,12,-25
O=C(Nc1ccccc1[N+](=O)[O-])c1ccc(CNc2nccc(-c3cccnc3)n2)cc1,1,/,/
C[C@H]1CN([C@@H](C)CO)C(=O)c2cccc(NC(=O)CCCCCC(=O)Nc3ccccc3N)c2O[C@@H]1CN(C)S(=O)(=O)c1ccc(Cl)cc1,0,35,2
C[C@H](CO)N1C[C@H](C)[C@H](CN(C)Cc2ccc(C(=O)Nc3ccccc3N)cc2)Oc2ccc(NC(=O)Nc3ccc(F)cc3)cc2CC1=O,/,66*,31
C[C@H](CO)N1C[C@H](C)[C@@H](CN(C)Cc2ccc3c(c2)OCO3)Oc2ccc(N(C)C)cc2CC1=O,0,/,/
C[C@H]1CN([C@@H](C)CO)C(=O)c2cccc(NC(=O)Nc3ccc(C(F)(F)F)cc3)c2O[C@@H]1CN(C)C(=O)Nc1cccc2ccccc12,1,66*,-11
C[C@H](CO)N1C[C@H](C)[C@H](CN(C)S(=O)(=O)c2cccc(F)c2)Oc2ncc(Br)cc2C1=O,/,20,/
C[C@@H]1CN([C@H](C)CO)C(=O)c2cc(N(C)C)ccc2O[C@@H]1CN(C)Cc1ccc(C(=O)Nc2ccccc2N)cc1,/,71*,63*
C[C@H]1CN([C@@H](C)CO)C(=O)c2cccc(NC(=O)c3nc4ccccc4s3)c2O[C@H]1CN(C)Cc1ccc(C(=O)Nc2ccccc2N)cc1,1,79*,-10
C[C@H]1CN([C@@H](C)CO)C(=O)c2cc(NS(=O)(=O)c3cccs3)ccc2O[C@@H]1CN(C)Cc1ccc(Cl)c(Cl)c1,/,57*,-9
C=CCOC(=O)[C@H]1[C@@H]2C(=O)O[C@@H](c3ccccc3)[C@@H](c3ccccc3)N2[C@@H](c2ccc(OCCOC(=O)[C@@H]3C[C@@H]4C(=O)N[C@@H](Cc5ccccc5)C(=O)N4[C@@H]3c3ccc(O)cc3)cc2)[C@]12C(=O)Nc1ccccc12,-1,/,/
Cc1noc(C)c1S(=O)(=O)Nc1ccc2c(c1)CC(=O)N([C@@H](C)CO)C[C@@H](C)[C@@H](CN(C)Cc1ccc(Cl)c(Cl)c1)O2,/,61*,-9
C[C@H]1CN([C@@H](C)CO)C(=O)Cc2cc(NS(=O)(=O)c3ccccc3)ccc2O[C@H]1CN(C)Cc1ccc(-c2ccccc2)cc1,/,3,2
COc1ccc(CN(C)C[C@H]2Oc3ccc(NC(=O)C4CCCCC4)cc3CC(=O)N([C@@H](C)CO)C[C@@H]2C)cc1,/,64*,-1
C[C@H]1CN([C@@H](C)CO)C(=O)c2cccc(NC(=O)Nc3ccccc3)c2O[C@@H]1CN(C)Cc1ccc(C(=O)Nc2ccccc2N)cc1,-1,74*,17

# High-throughput results as filed in PubChem.
